The values below come from ChEMBL document CHEMBL1772956, “Synthesis and binding affinity of novel mono- and bivalent morphinan ligands for κ, μ, and δ opioid receptors” (Bioorg Med Chem, 2011).

The target of assay [1] is T1, Mu-type opioid receptor (Homo sapiens, UniProt P35372). Briefly: biochemical. Format: cell-based, CHO.
Assay [2] concerns the target T2, Kappa-type opioid receptor (Homo sapiens, UniProt P41145). Briefly: biochemical. Format: cell-based, CHO.
Assay [3] addresses Delta-type opioid receptor (Homo sapiens, UniProt P41143). Briefly: Displacement of [3H]naltrindole from human delta-opioid receptor expressed in CHO cells after 3 hrs by scintillation counting. It is filed as cell-based. On the technique in general: Loss of bound radioactivity is the signal in a displacement assay; it reports binding, not function.
In assay [4] the target is T2, Kappa-type opioid receptor. Briefly: Agonist activity at human kappa-opioid receptor expressed in CHO cells assessed as stimulation of [35S]GTPgammaS binding after 60 mins by scintillation counting. It is filed as functional, cell-based. The procedure, abridged:
(§1)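 Membranes from CHO cells stably expressing human κ or μ opioid receptor were incubated with 12 compound concentrations in 50 mM Tris-HCl pH 7.4 with 3 μM GDP, 3 mM MgCl2, 0.2 mM EGTA and 100 mM NaCl. [35S]GTPγS was 0.08 nM final, 60 min at 30°C, and 10 μM GTPγS gave nonspecific binding. Samples were filtered and counted. EC50 and Emax (% stimulation over basal) came from three experiments in triplicate.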
(In general: GTPγS is a poorly hydrolysed GTP analogue; its binding reports G protein activation.)

In assay [5] the target is T2, Kappa-type opioid receptor. Briefly: Antagonist activity at human kappa-opioid receptor expressed in CHO cells assessed as inhibition of U69593-induced [35S]GTPgammaS binding after 60 mins by scintillation counting. It is filed as functional, cell-based.
In assay [6] the target is T1, Mu-type opioid receptor. Briefly: Agonist activity at human mu-opioid receptor expressed in CHO cells assessed as stimulation of [35S]GTPgammaS binding after 60 mins by scintillation counting. It is filed as functional, cell-based. A digest of the protocol: as §1
Assay [7] addresses T1, Mu-type opioid receptor. Briefly: Antagonist activity at human mu-opioid receptor expressed in CHO cells assessed as inhibition of DAMGO-induced [35S]GTPgammaS binding after 60 mins by scintillation counting. Format: functional, cell-based. The procedure, abridged: (§2)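 Human μ receptor CHO membranes were incubated with 200 nM DAMGO to drive [35S]GTPγS (0.08 nM) binding, with 12 compound concentrations up to 10 μM, in Tris pH 7.4/GDP/MgCl2/EGTA/NaCl buffer, 60 min at 30°C. Nonspecific binding was with 10 μM GTPγS. Samples were filtered and counted.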

In assay [8] the target is T2, Kappa-type opioid receptor. Briefly: Agonist activity at human kappa-opioid receptor expressed in CHO cells assessed as stimulation of [35S]GTPgammaS binding after 60 mins by scintillation counting relative to control. It is filed as functional, cell-based. The procedure, abridged:
as §1

In assay [9] the target is T2, Kappa-type opioid receptor. Briefly: Antagonist activity at human kappa-opioid receptor expressed in CHO cells assessed as inhibition of U69593-induced [35S]GTPgammaS binding after 60 mins by scintillation counting relative to control. It is filed as functional, cell-based.
In assay [10] the target is T1, Mu-type opioid receptor. Briefly: Agonist activity at human mu-opioid receptor expressed in CHO cells assessed as stimulation of [35S]GTPgammaS binding after 60 mins by scintillation counting relative to control. It is filed as functional, cell-based. A digest of the protocol: as §1
Assay [11] concerns the target T1, Mu-type opioid receptor. Briefly: Antagonist activity at human mu-opioid receptor expressed in CHO cells assessed as inhibition of DAMGO-induced [35S]GTPgammaS binding after 60 mins by scintillation counting relative to control. Format: functional, cell-based. The procedure, abridged:
as §2

The species named for assay [12] is Homo sapiens. Briefly: Selectivity ratio of Ki for human kappa opioid receptor over Ki for human mu opioid receptor.
The species named for assay [13] is Homo sapiens. Briefly: Selectivity ratio of Ki for human kappa opioid receptor over Ki for human delta opioid receptor.
For assay [14], the target named is T1, Mu-type opioid receptor. Briefly: Antagonist activity at human mu-opioid receptor expressed in CHO cells assessed as inhibition of DAMGO-induced [35S]GTPgammaS binding at 10 uM after 60 mins by scintillation counting relative to control. Format: functional, cell-based. The procedure, abridged: as §2
For assay [15], the target named is T1, Mu-type opioid receptor. Briefly: Antagonist activity at human mu-opioid receptor expressed in CHO cells assessed as inhibition of DAMGO-induced [35S]GTPgammaS binding at 10 uM after 60 mins by scintillation counting. It is filed as functional, cell-based. The procedure, abridged:
as §2

Calls of active or inactive are those of the source. The rule behind the calls is not given here.

T1 sequence (P35372 whole entry): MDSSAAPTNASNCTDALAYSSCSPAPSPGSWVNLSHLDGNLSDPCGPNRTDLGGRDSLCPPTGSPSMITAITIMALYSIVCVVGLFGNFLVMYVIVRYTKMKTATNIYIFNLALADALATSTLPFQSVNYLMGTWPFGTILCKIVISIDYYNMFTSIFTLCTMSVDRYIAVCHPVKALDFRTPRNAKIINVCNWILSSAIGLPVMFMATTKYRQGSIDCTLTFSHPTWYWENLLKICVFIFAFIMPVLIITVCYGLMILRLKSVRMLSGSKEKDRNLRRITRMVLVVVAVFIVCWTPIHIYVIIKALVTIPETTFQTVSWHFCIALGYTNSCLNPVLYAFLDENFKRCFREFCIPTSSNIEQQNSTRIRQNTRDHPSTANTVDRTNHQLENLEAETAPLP
Sequence of Delta-type opioid receptor (P41143 whole entry): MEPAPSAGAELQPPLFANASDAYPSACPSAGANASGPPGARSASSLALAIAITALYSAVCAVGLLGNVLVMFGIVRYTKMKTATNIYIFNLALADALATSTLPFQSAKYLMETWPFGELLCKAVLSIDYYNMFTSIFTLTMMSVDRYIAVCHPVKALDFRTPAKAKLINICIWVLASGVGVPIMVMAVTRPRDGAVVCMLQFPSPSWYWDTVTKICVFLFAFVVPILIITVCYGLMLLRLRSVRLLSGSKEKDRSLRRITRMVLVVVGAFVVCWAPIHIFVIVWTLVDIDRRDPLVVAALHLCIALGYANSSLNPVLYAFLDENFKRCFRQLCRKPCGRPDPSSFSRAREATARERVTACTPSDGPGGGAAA
T2 sequence (P41145 whole entry): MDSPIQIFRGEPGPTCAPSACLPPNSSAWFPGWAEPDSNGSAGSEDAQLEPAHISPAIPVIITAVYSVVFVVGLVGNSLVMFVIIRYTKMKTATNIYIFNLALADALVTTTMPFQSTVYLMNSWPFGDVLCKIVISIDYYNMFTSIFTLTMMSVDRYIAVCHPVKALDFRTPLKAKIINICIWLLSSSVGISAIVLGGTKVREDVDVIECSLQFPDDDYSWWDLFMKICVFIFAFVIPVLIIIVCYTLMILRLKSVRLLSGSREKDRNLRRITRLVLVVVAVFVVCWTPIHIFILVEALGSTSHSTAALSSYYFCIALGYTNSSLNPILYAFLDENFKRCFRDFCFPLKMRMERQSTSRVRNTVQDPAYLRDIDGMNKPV

By Ki is commonly meant a measure of affinity in units of concentration, obtained from inhibition or displacement. The term EC50 denotes the concentration needed to bring the measured effect to its halfway point. Usually IC50 stands for the concentration that inhibits the measured activity by half. The Emax is the size of the effect at its maximum, as opposed to the concentration needed. As for `C=CCN1CC[C@]23c4c5ccc(OC(=O)CCCCCCCCC(=O)Oc6ccc7c(c6)[C@@]68CCCC[C@@]6(OC)[C@@H](C7)N(CC6CCC6)CC8)c4O[C@H]2C(=O)CC[C@@]3(O)[C@H]1C5`, the Ki at Mu-type opioid receptor [1] amounted to 0.55 nM; in assay [2], 0.14 nM; in assay [3], 39 nM. Further, the EC50 came to 18 nM in [4] and 10 nM on Mu-type opioid receptor [6]. The IC50 in assay [5] (read-out: IC50) was 7.7 nM; at Mu-type opioid receptor [7] it was 19 nM. The Emax worked out at 80% in [8] and 62% on Mu-type opioid receptor [10]. The Imax in [9] was determined as 33%; on Mu-type opioid receptor [11], 45%. Besides, the Ratio Ki amounted to 4 in the assay filed under Homo sapiens [12] and 280 in the assay filed under Homo sapiens [13].

In the case of `CO[C@@]12CCCC[C@@]13CCN(CC1CCC1)[C@@H]2Cc1ccc(OC(=O)CCCCCCCCC(=O)Oc2ccc4c(c2)[C@@]25CCCC[C@@]2(OC)[C@@H](C4)N(CC2CCC2)CC5)cc13`, the Ki was 0.26 nM on Mu-type opioid receptor [1], 0.37 nM in [2] and 13 nM in assay [3]. Further, the results for the EC50 (in assay [4]; on Mu-type opioid receptor [6]) were 2.4 nM and 1.8 nM, respectively. Further, the IC50 in assay [5] (read-out: IC50) was found to be 17 nM; at Mu-type opioid receptor [7], 260 nM. For the same molecule, the results for the Emax (in assay [8]; on Mu-type opioid receptor [10]) were 83% and 42%, respectively. In addition, the Imax was 43% in assay [9] and 44% on Mu-type opioid receptor [11]. Moreover, the Ratio Ki came to 1 in the assay filed under Homo sapiens [12] and 50 in the assay filed under Homo sapiens [13].

Regarding `CO[C@@]12CCCC[C@@]13CCN(CC1CCC1)[C@@H]2Cc1ccc(OC(=O)CCCCCCCCC(=O)OCc2ccccc2)cc13`, the Ki at Mu-type opioid receptor [1] amounted to 0.15 nM; in assay [2] it was 0.23 nM; in assay [3], 14 nM. The EC50 was 2.1 nM in assay [4] and 1.7 nM at Mu-type opioid receptor [6]. Moreover, the results for the IC50 (in assay [5] (read-out: IC50); at Mu-type opioid receptor [7]) were 6.4 nM and 7.6 nM, respectively. Moreover, the values for the Emax (in assay [8]; at Mu-type opioid receptor [10]) were 90% and 54%, respectively. Further, the values for the Imax (in assay [9]; on Mu-type opioid receptor [11]) were 30% and 28%, respectively. The Ratio Ki in the assay filed under Homo sapiens [12] was found to be 1; in the assay filed under Homo sapiens [13] it was 93.

`O=C(CCCCCCCCC(=O)Oc1ccc2c(c1)[C@@]13CCCC[C@H]1[C@@H](C2)N(CC1CCC1)CC3)Oc1ccc2c(c1)[C@@]13CCCC[C@H]1[C@@H](C2)N(CC1CCC1)CC3`: the Ratio Ki in the assay filed under Homo sapiens [12] came out at 2; in the assay filed under Homo sapiens [13] it was 90.

With `O=C(/C=C/C(=O)Oc1ccc2c(c1)[C@@]13CCCC[C@H]1[C@@H](C2)N(CC1CCC1)CC3)Oc1ccc2c(c1)[C@@]13CCCC[C@H]1[C@@H](C2)N(CC1CCC1)CC3`, the Ratio Ki came out at 3 in the assay listed under Homo sapiens [12] and 120 in the assay listed under Homo sapiens [13].

In the case of `c1c2c(cc3sc(NCCCCCCCCCCNc4nc5cc6c(cc5s4)C[C@@H]4[C@@H]5CCCC[C@]65CCN4CC4CC4)nc13)C[C@@H]1[C@@H]3CCCC[C@]23CCN1CC1CC1`, the inhibitory constant (Ki) was 2.5 nM at Mu-type opioid receptor [1], 0.27 nM in assay [2] and 39 nM in assay [3]. Moreover, the results for the EC50 (in assay [4]; on Mu-type opioid receptor [6]) were 7.3 nM and 22 nM, respectively. The IC50 entry was “Not Active” in [5] (cho) and 390 nM on Mu-type opioid receptor [7]. Besides, the Emax stood at 130% in assay [8] and 38% on Mu-type opioid receptor [10]. The Imax result in [9] was “inactive”. Further, the Imax on Mu-type opioid receptor [11] amounted to 71%. Moreover, the Ratio Ki in the assay listed under Homo sapiens [12] turned out to be 9; in the assay filed under Homo sapiens [13] it was 140.

A word on the inhibition: it is how much of the control response was suppressed. For `O=C(CCCCCCCCC(=O)Nc1nc2cc3c(cc2s1)C[C@@H]1[C@@H]2CCCC[C@]32CCN1CC1CC1)Nc1nc2cc3c(cc2s1)C[C@@H]1[C@@H]2CCCC[C@]32CCN1CC1CC1`, the figures for the Ki (on Mu-type opioid receptor [1]; in assay [2]; in assay [3]) were 8.8 nM, 0.37 nM and 170 nM, respectively. For the same molecule, the EC50 was determined as 5.5 nM in [4] and 130 nM at Mu-type opioid receptor [6]. Besides, the 50% inhibitory concentration (IC50) entry in assay [5] (cho) is “Not Active”. Further, the Emax is 130% in assay [8] and 25% on Mu-type opioid receptor [10]. Further, the Imax result in assay [9] is “inactive”. For the same molecule, the inhibition at Mu-type opioid receptor [14] is 74%. In addition, the inhibition result at Mu-type opioid receptor [15] was “inactive”. The Ratio Ki was found to be 24 in the assay listed under Homo sapiens [12] and 460 in the assay filed under Homo sapiens [13].

As for `C=CCN1CC[C@]23c4c5ccc(OC(=O)CCCCCCCCC(=O)Oc6ccc7c(c6)[C@@]68CCCC[C@@]6(O)[C@@H](C7)N(CC6CCC6)CC8)c4O[C@H]2C(=O)CC[C@@]3(O)[C@H]1C5`, the results for the Ki (at Mu-type opioid receptor [1]; in assay [2]; in assay [3]) were 0.82 nM, 0.28 nM and 35 nM, respectively. Further, the EC50 was 12 nM in assay [4] and 2 nM on Mu-type opioid receptor [6]. For the same molecule, the IC50 was determined as 49 nM in [5] (read-out: IC50) and 34 nM at Mu-type opioid receptor [7]. Moreover, the results for the Emax (in [8]; on Mu-type opioid receptor [10]) were 74% and 19%, respectively. In addition, the figures for the Imax (in assay [9]; at Mu-type opioid receptor [11]) were 35% and 73%, respectively. In addition, the Ratio Ki in the assay filed under Homo sapiens [12] turned out to be 3; in the assay listed under Homo sapiens [13] it was 130.

In the case of `CO[C@@]12CCCC[C@@]13CCN(CC1CCC1)[C@@H]2Cc1ccc(O)cc13`, the Ki was 0.14 nM on Mu-type opioid receptor [1], 0.2 nM in assay [2] and 8.1 nM in assay [3]. Further, the EC50 was 2.8 nM in [4] and 3.6 nM at Mu-type opioid receptor [6]. For the same molecule, the IC50 in assay [5] (read-out: IC50) came to 22 nM; on Mu-type opioid receptor [7], 9.3 nM. The figures for the Emax (in [8]; on Mu-type opioid receptor [10]) were 90% and 50%, respectively. Further, the Imax in assay [9] was 37%; at Mu-type opioid receptor [11] it was 50%. In addition, the Ratio Ki turned out to be 1 in the assay filed under Homo sapiens [12] and 58 in the assay filed under Homo sapiens [13].

Consider `O=C(CCCCCCCCC(=O)Oc1ccc2c(c1)[C@@]13CCCC[C@@]1(O)[C@@H](C2)N(CC1CCC1)CC3)Oc1ccc2c(c1)[C@@]13CCCC[C@H]1[C@@H](C2)N(CC1CCC1)CC3`, for which the Ki at Mu-type opioid receptor [1] was determined as 0.089 nM; in [2] it was 0.073 nM; in [3], 8 nM. Besides, the EC50 in assay [4] is 0.84 nM; on Mu-type opioid receptor [6] it was 1.2 nM. Besides, the IC50 in assay [5] (read-out: IC50) is 3.7 nM; on Mu-type opioid receptor [7], 3.4 nM. The maximum response (Emax) in assay [8] stood at 100%; on Mu-type opioid receptor [10], 46%. The Imax was determined as 23% in [9] and 50% at Mu-type opioid receptor [11]. The Ratio Ki in the assay filed under Homo sapiens [12] was 1; in the assay filed under Homo sapiens [13], 110.

Take `Nc1nc2cc3c(cc2s1)C[C@@H]1[C@@H]2CCCC[C@]32CCN1CC1CC1`: the values for the Ratio Ki in the assay listed under Homo sapiens [12] and in the assay listed under Homo sapiens [13] were 31 and 592, respectively.
